Test [1] has as its system melanocyte-stimulating hormone receptor (Rana pipiens). The experiment in a line: Maximum agonist response for frog skin melanocortin 1 receptor (MC1R); No activity up to 10^-5M.
Another test addresses Melanocortin receptor 3 (Rattus norvegicus, UniProt P32244). Put plainly: Maximal agonist response at rat melanocortin 3 receptor (MC3R). It is filed as functional. The procedure, abridged:
(§1)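 Cells stably expressing wild-type mouse (MC3R: rat) melanocortin receptor, transfected with 4 μg CRE/β-galactosidase reporter; 5000–15 000 cells plated, incubated overnight. At 48 h post-transfection, stimulated 6 h in DMEM with 0.1 mg/mL BSA and 0.1 mM IBMX; forskolin 10^-4 M reference.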

For another test, the target named is Melanocortin receptor 5 (Mus musculus, UniProt P41149). Put plainly: Maximum agonist response for mouse melanocortin 5 receptor (MC5R). The test is classed as functional. The procedure, abridged: as §1
The target of test [2] is T1, Melanocortin receptor 4 (Mus musculus, UniProt P56450). Put plainly: Effective concentration for maximum agonist response towards mouse melanocortin 4 receptor (MC4R); No activity up to 10^-5 M. The test is classed as functional. The procedure, abridged:
as §1

The target of test [3] is Melanocyte-stimulating hormone receptor (Mus musculus, UniProt Q01727). Put plainly: Maximal agonist response of mouse melanocortin 1 receptor (MC1R). It is filed as functional. The method, boiled down:
as §1

Test [4] concerns Melanocortin receptor 1 (Rana pipiens). The experiment in a line: Inhibition of 1 nM alpha melanocortin stimulating hormone (MSH) from frog skin; antagonist.
Test [5] deals with melanocyte-stimulating hormone receptor (Rana pipiens). Put plainly: Inhibition of 1 nM alpha melanocortin stimulating hormone from frog skin; No activity up to 10^-5 M.
In test [6] the target is T1, Melanocortin receptor 4. Put plainly: Effective concentration for maximum agonist response towards mouse melanocortin 4 receptor. The test is classed as functional. The method, boiled down:
as §1

This note sets out measurements from ChEMBL document CHEMBL1149102, “De novo design, synthesis, and pharmacology of alpha-melanocyte stimulating hormone analogues derived from somatostatin by a hybrid approach” (J Med Chem, 2004).

Chain of Melanocortin receptor 5 (P41149 whole entry): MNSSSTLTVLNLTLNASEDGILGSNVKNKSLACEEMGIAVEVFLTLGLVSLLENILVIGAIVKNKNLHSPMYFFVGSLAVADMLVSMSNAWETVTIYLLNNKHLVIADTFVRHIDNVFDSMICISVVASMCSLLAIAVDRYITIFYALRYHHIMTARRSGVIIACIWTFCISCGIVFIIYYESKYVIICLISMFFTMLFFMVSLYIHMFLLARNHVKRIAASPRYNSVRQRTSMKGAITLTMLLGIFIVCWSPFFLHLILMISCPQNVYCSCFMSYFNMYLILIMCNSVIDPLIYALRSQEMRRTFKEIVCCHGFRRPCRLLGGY
Chain of Melanocortin receptor 3 (P32244 whole entry): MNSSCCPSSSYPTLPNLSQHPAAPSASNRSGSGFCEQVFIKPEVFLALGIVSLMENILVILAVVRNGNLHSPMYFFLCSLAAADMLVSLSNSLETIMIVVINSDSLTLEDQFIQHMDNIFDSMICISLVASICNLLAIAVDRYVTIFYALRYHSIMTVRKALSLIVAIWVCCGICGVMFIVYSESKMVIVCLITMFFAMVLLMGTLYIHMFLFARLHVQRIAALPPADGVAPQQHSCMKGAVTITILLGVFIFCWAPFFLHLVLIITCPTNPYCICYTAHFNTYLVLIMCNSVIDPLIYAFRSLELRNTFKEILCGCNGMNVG
Chain of Melanocyte-stimulating hormone receptor (Q01727 whole entry): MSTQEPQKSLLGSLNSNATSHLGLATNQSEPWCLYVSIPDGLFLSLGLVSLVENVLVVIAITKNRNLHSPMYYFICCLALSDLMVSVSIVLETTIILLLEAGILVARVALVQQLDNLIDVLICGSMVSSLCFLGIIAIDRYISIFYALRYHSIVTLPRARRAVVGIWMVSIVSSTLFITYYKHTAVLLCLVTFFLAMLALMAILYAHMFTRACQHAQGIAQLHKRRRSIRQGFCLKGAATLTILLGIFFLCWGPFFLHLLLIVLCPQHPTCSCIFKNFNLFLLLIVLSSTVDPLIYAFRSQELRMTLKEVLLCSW
T1 sequence (P56450 whole entry): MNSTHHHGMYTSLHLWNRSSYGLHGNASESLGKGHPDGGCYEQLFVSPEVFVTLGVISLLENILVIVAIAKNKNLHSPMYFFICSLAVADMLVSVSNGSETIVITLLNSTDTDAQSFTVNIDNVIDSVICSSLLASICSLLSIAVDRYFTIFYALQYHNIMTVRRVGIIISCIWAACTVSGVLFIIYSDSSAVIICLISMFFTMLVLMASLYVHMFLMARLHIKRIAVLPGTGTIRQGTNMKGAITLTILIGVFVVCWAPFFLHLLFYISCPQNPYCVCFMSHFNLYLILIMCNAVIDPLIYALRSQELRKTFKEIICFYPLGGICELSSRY

In general, EC50 refers to the concentration that produces a half-maximal response. A lower EC50 goes with an effect from little substance. For the compound `C[C@@H](O)[C@H](NC(=O)[C@H]1NC(=O)[C@H](Cc2c[nH]c3ccccc23)NC(=O)[C@H](CCCN=C(N)N)NC(=O)[C@@H](Cc2c[nH]c3ccccc23)NC(=O)[C@H](Cc2ccc(O)cc2)NC(=O)[C@@H](NC(=O)[C@H](N)Cc2ccccc2)CSSC1(C)C)C(N)=O`, in test [1], the EC50 entry is on record as “Not Active”.

On to `C[C@@H](O)[C@H](NC(=O)[C@H]1CSSC(C)(C)[C@H](NC(=O)[C@H](N)Cc2ccccc2)C(=O)N[C@@H](Cc2c[nH]cn2)C(=O)N[C@@H](Cc2ccccc2)C(=O)N[C@@H](CCCN)C(=O)N[C@H](Cc2c[nH]c3ccccc23)C(=O)N1)C(N)=O`, for which the EC50 was 59 nM on Melanocortin receptor 3; 46 nM at Melanocortin receptor 5; “Not Active” at Melanocortin receptor 4 [2]; 490 nM in test [3]; “Not Active” in test [1]. In test [4], the IC50 result is “Antagonist”.

Consider `C[C@@H](O)[C@H](NC(=O)[C@H]1NC(=O)[C@H]([C@@H](C)O)NC(=O)[C@H](CCCN=C(N)N)NC(=O)[C@@H](Cc2ccccc2)NC(=O)[C@H](Cc2ccccc2)NC(=O)[C@@H](NC(=O)[C@H](N)Cc2ccccc2)CSSC1(C)C)C(N)=O`, for which the EC50 entry in test [1] is “Not Active”. The IC50 result in test [5] is “Not Active”.

Consider `C[C@@H](O)[C@H](NC(=O)[C@H]1NC(=O)[C@H]([C@@H](C)O)NC(=O)[C@H](CCCN=C(N)N)NC(=O)[C@@H](Cc2c[nH]c3ccccc23)NC(=O)[C@H](Cc2ccc(I)cc2)NC(=O)[C@@H](NC(=O)[C@H](N)Cc2ccccc2)CSSC1(C)C)C(N)=O`, for which the EC50 entry in test [1] was “Not Active”.

Take `C[C@@H](O)[C@H](NC(=O)[C@@H]1CSSC[C@H](NC(=O)[C@H](N)Cc2ccccc2)C(=O)N[C@@H](Cc2c[nH]cn2)C(=O)N[C@@H](Cc2ccc(I)cc2)C(=O)N[C@@H](CCCN=C(N)N)C(=O)N[C@H](Cc2c[nH]c3ccccc23)C(=O)N1)C(N)=O`: the EC50 entry in test [1] was “Not Active”. Also, the IC50 entry in test [5] is reported as “Not Active”.

In the case of `C[C@@H](O)[C@H](NC(=O)[C@H]1NC(=O)[C@H](CO)NC(=O)[C@H](CCCN=C(N)N)NC(=O)[C@@H](Cc2c[nH]c3ccccc23)NC(=O)[C@H](Cc2ccc(O)cc2)NC(=O)[C@@H](NC(=O)[C@H](N)Cc2ccccc2)CSSC1(C)C)C(N)=O`, the EC50 entry in test [1] is “Not Active”.

Regarding `C[C@@H](O)[C@H](NC(=O)[C@H]1CSSC[C@H](NC(=O)[C@H](N)Cc2ccccc2)C(=O)N[C@H](Cc2cnc[nH]2)C(=O)N[C@H](Cc2ccccc2)C(=O)N[C@@H](CCCNC(=N)N)C(=O)N[C@H](Cc2c[nH]c3ccccc23)C(=O)N1)C(N)=O`, the EC50 at Melanocortin receptor 3 came to 0.23 nM; at Melanocortin receptor 4 [6], 0.2 nM; at Melanocortin receptor 5 it was 0.1 nM; in test [3], 0.23 nM. Also, the IC50 entry in test [5] is listed as “Not Active”.

With `C[C@@H](O)[C@H](NC(=O)[C@@H]1CSSC[C@H](NC(=O)[C@H](N)Cc2ccccc2)C(=O)N[C@@H](Cc2c[nH]cn2)C(=O)N[C@@H](Cc2cccc3ccccc23)C(=O)N[C@@H](CCCN=C(N)N)C(=O)N[C@H](Cc2c[nH]c3ccccc23)C(=O)N1)C(N)=O`, the IC50 entry in test [5] is “Not Active”.

On to `C[C@@H](O)[C@H](NC(=O)[C@@H]1CSSC[C@H](NC(=O)[C@H](N)Cc2ccccc2)C(=O)N[C@@H](Cc2c[nH]cn2)C(=O)N[C@H](Cc2ccc(Cl)cc2)C(=O)N[C@@H](CCCN=C(N)N)C(=O)N[C@@H](Cc2c[nH]c3ccccc23)C(=O)N1)C(N)=O`, for which the IC50 result in test [5] was “Not Active”.

Take `C[C@H](O)[C@@H](NC(=O)[C@H]1CSSC[C@H](NC(=O)[C@H](N)Cc2ccccc2)C(=O)N[C@@H](Cc2cnc[nH]2)C(=O)N[C@@H](Cc2ccc(Cl)cc2)C(=O)N[C@@H](CCCNC(=N)N)C(=O)N[C@H](Cc2c[nH]c3ccccc23)C(=O)N1)C(N)=O`: the EC50 was determined as 7.3 nM on Melanocortin receptor 3, 0.67 nM on Melanocortin receptor 4 [6], 0.11 nM at Melanocortin receptor 5 and 0.37 nM in test [3].

For the compound `C[C@@H](O)[C@H](NC(=O)[C@@H]1CCSSC[C@H](NC(=O)[C@H](N)Cc2ccccc2)C(=O)N[C@@H](Cc2c[nH]cn2)C(=O)N[C@H](Cc2ccccc2)C(=O)N[C@@H](CCCN=C(N)N)C(=O)N[C@@H](Cc2c[nH]c3ccccc23)C(=O)N1)C(N)=O`, the IC50 result in test [5] is given as “Not Active”.

In the case of `C[C@@H](O)[C@H](NC(=O)[C@@H]1CCSSC[C@H](NC(=O)[C@H](N)Cc2ccccc2)C(=O)N[C@@H](Cc2cnc[nH]2)C(=O)N[C@H](Cc2ccccc2)C(=O)N[C@@H](CCCNC(=N)N)C(=O)N[C@@H](Cc2c[nH]c3ccccc23)C(=O)N1)C(N)=O`, the EC50 on Melanocortin receptor 4 [6] worked out at 51 nM; at Melanocortin receptor 5 it was 2.2 nM; in test [3] it was 5.1 nM.

In turn, `C[C@@H](O)[C@H](NC(=O)[C@H]1CCSSC[C@H](NC(=O)[C@@H](N)Cc2ccccc2)C(=O)N[C@@H](Cc2cnc[nH]2)C(=O)N[C@H](Cc2ccccc2)C(=O)N[C@@H](CCCNC(=N)N)C(=O)N[C@H](Cc2c[nH]c3ccccc23)C(=O)N1)C(N)=O` showed an EC50 on Melanocortin receptor 3 of 75 nM.

Take `C[C@@H](O)[C@H](NC(=O)[C@@H]1CSSC[C@@H](NC(=O)[C@H](N)Cc2ccccc2)C(=O)N[C@@H](Cc2c[nH]cn2)C(=O)N[C@@H](Cc2ccc3ccccc3c2)C(=O)N[C@@H](CCCN=C(N)N)C(=O)N[C@H](Cc2c[nH]c3ccccc23)C(=O)N1)C(N)=O`: the EC50 result in test [1] is reported as “Not Active”. Moreover, the IC50 entry in test [5] is on record as “Not Active”.

With `C[C@@H](O)[C@H](NC(=O)[C@H]1CSSC[C@H](NC(=O)[C@@H](N)Cc2ccccc2)C(=O)N[C@@H](Cc2c[nH]cn2)C(=O)N[C@H](Cc2ccccc2)C(=O)N[C@@H](CCCN=C(N)N)C(=O)N[C@H](Cc2c[nH]c3ccccc23)C(=O)N1)C(N)=O`, in test [5], the IC50 result is “Not Active”.

Regarding `C[C@@H](O)[C@H](NC(=O)[C@@H]1NC(=O)[C@H](Cc2c[nH]c3ccccc23)NC(=O)[C@H](CCCN=C(N)N)NC(=O)[C@H](Cc2c[nH]c3ccccc23)NC(=O)[C@H](Cc2ccccc2)NC(=O)[C@@H](NC(=O)[C@H](N)Cc2ccccc2)CSSC1(C)C)C(N)=O`, in test [1], the EC50 entry is listed as “Not Active”.

As for `C[C@@H](O)[C@H](NC(=O)[C@H]1CSSC[C@H](NC(=O)[C@H](N)Cc2ccccc2)C(=O)N[C@@H](Cc2c[nH]cn2)C(=O)N[C@@H](Cc2ccccc2)C(=O)N[C@@H](CCCN=C(N)N)C(=O)N[C@H](Cc2c[nH]c3ccccc23)C(=O)N1)C(N)=O`, the EC50 on Melanocortin receptor 3 was 3 nM; on Melanocortin receptor 4 [6], 1.4 nM; on Melanocortin receptor 5, 0.12 nM; in test [3] it was 1.5 nM. The IC50 result in test [5] is recorded as “Not Active”.

Turning to `C[C@@H](O)[C@H](NC(=O)[C@@H]1CSSC[C@H](NC(=O)[C@H](N)Cc2ccccc2)C(=O)N[C@@H](Cc2c[nH]cn2)C(=O)N[C@@H](Cc2ccc(F)cc2)C(=O)N[C@@H](CCCN=C(N)N)C(=O)N[C@H](Cc2c[nH]c3ccccc23)C(=O)N1)C(N)=O`, the IC50 entry in test [5] is given as “Not Active”.

Turning to `C[C@@H](O)[C@H](NC(=O)[C@H]1NC(=O)[C@H](Cc2c[nH]c3ccccc23)NC(=O)[C@H](CCCNC(=N)N)NC(=O)[C@@H](Cc2ccccc2)NC(=O)[C@H](Cc2cnc[nH]2)NC(=O)[C@@H](NC(=O)[C@H](N)Cc2ccccc2)CSSC1(C)C)C(N)=O`, the EC50 at Melanocortin receptor 4 [6] came to 20 nM; at Melanocortin receptor 5 it was 0.14 nM; in test [3], 6.9 nM.

Turning to `C[C@@H](O)[C@H](NC(=O)[C@H]1NC(=O)[C@H](Cc2c[nH]c3ccccc23)NC(=O)[C@H](CCCN=C(N)N)NC(=O)[C@@H](Cc2ccccc2)NC(=O)[C@H](Cc2c[nH]cn2)NC(=O)[C@@H](NC(=O)[C@H](N)Cc2ccccc2)CSSC1(C)C)C(N)=O`, in test [5], the IC50 entry is “Not Active”.

In the case of `C[C@@H](O)[C@H](NC(=O)[C@@H]1NC(=O)[C@@H](Cc2c[nH]c3ccccc23)NC(=O)[C@H](CCCNC(=N)N)NC(=O)[C@@H](Cc2ccccc2)NC(=O)[C@@H](Cc2cnc[nH]2)NC(=O)[C@@H](NC(=O)[C@H](N)Cc2ccccc2)CSSC1(C)C)C(N)=O`, at Melanocortin receptor 3, the midpoint of the response, the EC50, lay at 64 nM.

In the case of `C[C@@H](O)[C@H](NC(=O)[C@@H]1CCCCNC(=O)C[C@H](NC(=O)[C@H](N)Cc2ccccc2)C(=O)N[C@@H](Cc2cnc[nH]2)C(=O)N[C@H](Cc2ccccc2)C(=O)N[C@@H](CCCNC(=N)N)C(=O)N[C@@H](Cc2c[nH]c3ccccc23)C(=O)N1)C(N)=O`, the EC50 on Melanocortin receptor 4 [6] was found to be 0.38 nM; on Melanocortin receptor 5 it was 0.074 nM; in test [3], 0.047 nM.

`C[C@@H](O)[C@H](NC(=O)[C@@H]1CCCCNC(=O)C[C@H](NC(=O)[C@H](N)Cc2ccccc2)C(=O)N[C@@H](Cc2c[nH]cn2)C(=O)N[C@H](Cc2ccccc2)C(=O)N[C@@H](CCCN=C(N)N)C(=O)N[C@@H](Cc2c[nH]c3ccccc23)C(=O)N1)C(N)=O`: the IC50 result in test [5] was “Not Active”.

For the compound `C[C@@H](O)[C@H](NC(=O)[C@H]1CCCCNC(=O)C[C@H](NC(=O)[C@@H](N)Cc2ccccc2)C(=O)N[C@@H](Cc2cnc[nH]2)C(=O)N[C@H](Cc2ccccc2)C(=O)N[C@@H](CCCNC(=N)N)C(=O)N[C@H](Cc2c[nH]c3ccccc23)C(=O)N1)C(N)=O`, the EC50 at Melanocortin receptor 3 was 0.23 nM.

In the case of `C[C@@H](O)[C@H](NC(=O)[C@H]1NC(=O)[C@H](Cc2c[nH]c3ccccc23)NC(=O)[C@H](CCCN=C(N)N)NC(=O)[C@@H](Cc2c[nH]c3ccccc23)NC(=O)[C@H](Cc2ccccc2)NC(=O)[C@@H](NC(=O)[C@H](N)Cc2ccccc2)CSSC1(C)C)C(N)=O`, in test [1], the EC50 result was “Not Active”.
